40 molecules from PubChem BioAssay can be followed below.

Activity calls are given as the source filed them.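 How the source made its calls, unless noted: active means primary screen active whose calcium signal fell more than 3 SD beyond the full-serotonin control mean in both duplicate plates; inactive means the rest.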

System in the first test: not listed separately
The test can be described thus: calcium flux inhibitors in TRPC4/5HT1a cells, confirmation, counter-screen for TRPC4 inhibitor project, cell-based, second counter screen, HEK293 TRPC4/5HT1a, Fluo-4 (AID 434978).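 Further: serotonin given first at submaximal then at maximal dose after compound preincubation.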 Conditions: Fluo-4 calcium flux, at 10 µM, serotonin added to trigger calcium flux; stronger effect = higher value. In a few lines: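 System: HEK293 line stably carrying TRPC4 plus 5HT1a receptor; benchmarks: maximal serotonin stimulation controls; measured by: Fluo-4 calcium flux, kinetic fluorescence; reagent: sequential submaximal then ECmax serotonin stimulation; times: compound 110 s, submaximal serotonin 110 s, ECmax serotonin read 110 s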
Take `COc1ccc(C(CCNCc2ccc(N(C)C)cc2)c2ccccc2)cc1` (stereo not given): the result was inactive.

In the case of `COc1ccc(C(=O)NNC(=S)NC(=O)c2cccs2)cc1`, the result was inactive.

On to `Cc1cccc(C(=O)NC(=S)NNC(=O)Cc2ccccc2)c1`, for which the outcome was inactive.

As for `COc1ccc(CC(=O)NCC(c2ccc(OC)cc2)N(C)C)cc1` (stereo not given), the outcome was inactive.

On to `COc1cccc(C(=O)NC2CCCN(C3Cc4ccccc4C3)C2)c1OC` (stereo not given), for which the outcome was inactive.

For the molecule `NC(=O)C1CCCN(CCc2ccccc2)C1` (stereo not given), the result was inactive.

Take `CNC[C@H](Cc1ccccc1)NC[C@@H](Cc1cccc2ccccc12)NCCc1ccc(C)cc1`: the result was inactive.

For `O=C(CC1C(=O)NCCN1Cc1cccc(Oc2ccccc2)c1)NCCc1ccccn1` (stereo not given), the outcome was inactive.

In the case of `COc1ccccc1/C=C/CN1CCCC(CCC(=O)NCc2ccccc2F)C1` (stereo not given), the result was inactive.

`C=CCn1c(/N=C/c2ccc(N(C)C)cc2)nc2ccccc21`: the result was inactive.

Regarding `Cc1oc(-c2ccccc2Cl)nc1CS(=O)CC(=O)NCCCN1CC(C)CC(C)C1` (stereo not given), the result was inactive.

With `COc1ccc(CN2CCC(N(CCc3ccccc3)Cc3ccccc3)CC2)c(OC)c1`, the outcome was inactive.

In the case of `O=C(NC(=S)NNC(=O)c1ccccc1[N+](=O)[O-])c1ccc(Br)cc1`, the outcome was inactive.

Regarding `O=C(NC1CCN(Cc2ccccc2)CC1)C12CC3CC(CC(C3)C1)C2`, the outcome was inactive.

Consider `CCCN1CCN(C(=O)Cn2c(=O)oc3cc(S(=O)(=O)NCc4ccccc4)ccc32)CC1`, for which the outcome was inactive.

In the case of `Cn1c2ccccc2c(=O)c2c(=O)n(C3CCCCC3)c(-c3ccco3)nc21`, the outcome was inactive.

Regarding `OCCC1CN(Cc2ccccc2-c2ccco2)CCN1Cc1ccccc1` (stereo not given), the outcome was inactive.

Take `CCN1CCCC1CNS(=O)(=O)c1c(C)cc(C)cc1C` (stereo not given): the result was inactive.

With `Cc1ccc(OCC(=O)N(C)CCc2ccccn2)cc1`, the result was inactive.

`CC(C)n1cnc2c(N(C)c3ccccc3)nc(N(CCN(C)C)Cc3ccccc3)nc21`: the outcome was inactive.

With `CCC(=O)N1CCc2cc(Br)cc(S(=O)(=O)NCCCN(CC)Cc3ccccc3)c21`, the result was inactive.

With `NCCCNC(=O)c1cc2ccccc2[nH]1`, the outcome was inactive.

For the molecule `CN(C)C(CNC(=O)Nc1cccc(Cl)c1)c1cccnc1` (stereo not given), the outcome was inactive.

As for `CN(C)C(CNC(=O)CCS(=O)(=O)c1ccccc1)c1ccccc1` (stereo not given), the result was inactive.

`COc1c2c(cc3c1C(CC(O)Cc1ccccc1)N(C)CC3)OCO2` (stereo not given): the outcome was inactive.

On to `CC1CN(C)C(C)c2c1oc1ccc(N)cc21` (stereo not given), for which the outcome was inactive.

On to `CN(C)c1ccc(C(CNC(=O)Cc2cccc3ccccc23)N(C)C)cc1` (stereo not given), for which the outcome was inactive.

In the case of `Cc1cc(C)cc(NC(=S)N2CCN(c3ncc(C(F)(F)F)cc3Cl)CC2)c1`, the outcome was inactive.

On to `COC(=O)C1CCN(Cc2cn(-c3ccccc3)nc2-c2ccc3c(c2)OCO3)CC1`, for which the outcome was inactive.

On to `Cc1cccc(OCCOCCN2CCNCC2)c1C`, for which the result was inactive.

As to `O=C1/C(=C\c2cc([N+](=O)[O-])ccc2O)SC(=S)N1Cc1ccc(Cl)cc1`, the result was inactive.

Consider `CCn1c(N2CCN(S(=O)(=O)CC)CC2)nc2ccccc21`, for which the outcome was inactive.

On to `COc1ccc(CSCCN)cc1Cl`, for which the result was inactive.

Consider `O=C1S/C(=C\c2ccc(N3CCOCC3)o2)C(=O)N1Cc1c(F)cccc1Cl`, for which the result was inactive.

In the case of `CC(C)(C)[C@H]1C=C(C(=O)NCc2ccccc2)O[C@@H](OCc2ccc(CO)cc2)C1`, the result was inactive.

On to `Nc1c(C(=O)c2ccccc2)sc2nsc(SCCN3CCCC3)c12`, for which the outcome was inactive.

Consider `O=C(CC(=O)c1c(F)cccc1Cl)c1ccccc1O`, for which the result was inactive.

For `Cc1ccccc1Cn1c(CN2CCc3ccccc3C2)nc2c1c(=O)n(C)c(=O)n2C`, the outcome was inactive.

As for `Cc1csc2c(N3CCN(C(=O)Nc4ccc(OC(F)(F)F)cc4)CC3)ncnc12`, the result was inactive.

On to `O=S(=O)(NCCc1csc(-c2ccccc2)n1)c1cccnc1`, for which the result was inactive.

The subject of a further test is TRPC4 (mouse), co-expressed with 5HT1a in HEK293. Put plainly: calcium flux potentiators in TRPC4/5HT1a cells, confirmation, counter-screen for TRPC4 potentiator project, cell-based, second counter screen, HEK293 TRPC4/5HT1a, Fluo-4 (AID 434979;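 active means signal rise over 3 SD above mean of control wells given weak agonist, in both repeats and first screen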). Particulars: Fluo-4 calcium flux, at 10 µM, serotonin added at its EC20 dose; stronger effect = higher value.
For `COc1ccc(C(CCNCc2ccc(N(C)C)cc2)c2ccccc2)cc1` (stereo not given), the result was inactive.

For `COc1ccc(C(=O)NNC(=S)NC(=O)c2cccs2)cc1`, the result was inactive.

`Cc1cccc(C(=O)NC(=S)NNC(=O)Cc2ccccc2)c1`: the outcome was inactive.

Take `COc1ccc(CC(=O)NCC(c2ccc(OC)cc2)N(C)C)cc1` (stereo not given): the outcome was inactive.

In the case of `COc1cccc(C(=O)NC2CCCN(C3Cc4ccccc4C3)C2)c1OC` (stereo not given), the outcome was inactive.

Regarding `NC(=O)C1CCCN(CCc2ccccc2)C1` (stereo not given), the outcome was inactive.

Take `CNC[C@H](Cc1ccccc1)NC[C@@H](Cc1cccc2ccccc12)NCCc1ccc(C)cc1`: the outcome was inactive.

Take `O=C(CC1C(=O)NCCN1Cc1cccc(Oc2ccccc2)c1)NCCc1ccccn1` (stereo not given): the outcome was inactive.

As to `COc1ccccc1/C=C/CN1CCCC(CCC(=O)NCc2ccccc2F)C1` (stereo not given), the outcome was inactive.

Regarding `C=CCn1c(/N=C/c2ccc(N(C)C)cc2)nc2ccccc21`, the potentiation is 10.4% (active).

Regarding `Cc1oc(-c2ccccc2Cl)nc1CS(=O)CC(=O)NCCCN1CC(C)CC(C)C1` (stereo not given), the result was inactive.

`COc1ccc(CN2CCC(N(CCc3ccccc3)Cc3ccccc3)CC2)c(OC)c1`: the outcome was inactive.

`O=C(NC(=S)NNC(=O)c1ccccc1[N+](=O)[O-])c1ccc(Br)cc1`: the result was inactive.

With `O=C(NC1CCN(Cc2ccccc2)CC1)C12CC3CC(CC(C3)C1)C2`, the outcome was inactive.

Take `CCCN1CCN(C(=O)Cn2c(=O)oc3cc(S(=O)(=O)NCc4ccccc4)ccc32)CC1`: the outcome was inactive.

Turning to `Cn1c2ccccc2c(=O)c2c(=O)n(C3CCCCC3)c(-c3ccco3)nc21`, the outcome was inactive.

Take `OCCC1CN(Cc2ccccc2-c2ccco2)CCN1Cc1ccccc1` (stereo not given): the outcome was inactive.

As for `CCN1CCCC1CNS(=O)(=O)c1c(C)cc(C)cc1C` (stereo not given), the outcome was inactive.

For the molecule `Cc1ccc(OCC(=O)N(C)CCc2ccccn2)cc1`, the result was inactive.

As to `CC(C)n1cnc2c(N(C)c3ccccc3)nc(N(CCN(C)C)Cc3ccccc3)nc21`, the outcome was inactive.

For `CCC(=O)N1CCc2cc(Br)cc(S(=O)(=O)NCCCN(CC)Cc3ccccc3)c21`, the result was inactive.

As to `NCCCNC(=O)c1cc2ccccc2[nH]1`, the outcome was inactive.

With `CN(C)C(CNC(=O)Nc1cccc(Cl)c1)c1cccnc1` (stereo not given), the result was inactive.

`CN(C)C(CNC(=O)CCS(=O)(=O)c1ccccc1)c1ccccc1` (stereo not given): the outcome was inactive.

Consider `COc1c2c(cc3c1C(CC(O)Cc1ccccc1)N(C)CC3)OCO2` (stereo not given), for which the result was inactive.

Take `CC1CN(C)C(C)c2c1oc1ccc(N)cc21` (stereo not given): the result was inactive.

On to `CN(C)c1ccc(C(CNC(=O)Cc2cccc3ccccc23)N(C)C)cc1` (stereo not given), for which the result was inactive.

As for `Cc1cc(C)cc(NC(=S)N2CCN(c3ncc(C(F)(F)F)cc3Cl)CC2)c1`, the result was inactive.

Turning to `COC(=O)C1CCN(Cc2cn(-c3ccccc3)nc2-c2ccc3c(c2)OCO3)CC1`, the outcome was inactive.

On to `Cc1cccc(OCCOCCN2CCNCC2)c1C`, for which the result was inactive.

In the case of `O=C1/C(=C\c2cc([N+](=O)[O-])ccc2O)SC(=S)N1Cc1ccc(Cl)cc1`, the potentiation is 21% (active).

Turning to `CCn1c(N2CCN(S(=O)(=O)CC)CC2)nc2ccccc21`, the outcome was inactive.

`COc1ccc(CSCCN)cc1Cl`: the result was inactive.

For `O=C1S/C(=C\c2ccc(N3CCOCC3)o2)C(=O)N1Cc1c(F)cccc1Cl`, the outcome was inactive.

Consider `CC(C)(C)[C@H]1C=C(C(=O)NCc2ccccc2)O[C@@H](OCc2ccc(CO)cc2)C1`, for which the outcome was inactive.

As to `Nc1c(C(=O)c2ccccc2)sc2nsc(SCCN3CCCC3)c12`, the result was inactive.

Take `O=C(CC(=O)c1c(F)cccc1Cl)c1ccccc1O`: the result was inactive.

As for `Cc1ccccc1Cn1c(CN2CCc3ccccc3C2)nc2c1c(=O)n(C)c(=O)n2C`, the potentiation is 88.5% (active).

As to `Cc1csc2c(N3CCN(C(=O)Nc4ccc(OC(F)(F)F)cc4)CC3)ncnc12`, the result was inactive.

Regarding `O=S(=O)(NCCc1csc(-c2ccccc2)n1)c1cccnc1`, the outcome was inactive.
